Legend:
MOLT-4 [1] = assay: Anticancer activity against human MOLT4 cells assessed as cell viability at 50 uM after 72 hrs by trypan blue exclusion assay; format: functional; conditions: MOLT-4, 72 h, read-out: Activity
Outline: (§1)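 MOLT-4 cells in RPMI 1640 with 10% FBS, grown in suspension at 37 °C, 5% CO2. Cells exposed for 72 h as in the MTT assay, with each compound at a single concentration. Suspension mixed 1:1 with trypan blue. Clear (viable) and blue cells counted on a hemocytometer. Percent viable cells expressed relative to control wells.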

MCF7 = assay: Anticancer activity against human MCF7 cells assessed as cell viability after 72 hrs by MTT reduction assay; format: functional, cell-based; conditions: MCF7, 72 h
Outline: (§2)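 Cells grown in RPMI 1640 with 10% FBS, 100 units/ml penicillin-G and streptomycin, 37 °C, 5% CO2. A549, MCF-7 and NIH/3T3 grown as monolayers, K562 and MOLT-4 in suspension. Seeding densities (cells/ml): A549 40,000, K562 40,000, MCF-7 30,000, MOLT-4 40,000, NIH/3T3 50,000. Overnight at 37 °C, then 3-4 concentrations added.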

MOLT-4 [2] = assay: Anticancer activity against human MOLT4 cells assessed as cell viability after 72 hrs by MTT reduction assay; format: functional, cell-based; conditions: MOLT-4, 72 h; outline: as §2
A549 = assay: Anticancer activity against human A549 cells assessed as cell viability after 72 hrs by MTT reduction assay; format: functional, cell-based; conditions: A549, 72 h; outline: as §2
NIH3T3 = assay: Anticancer activity against mouse NIH/3T3 cells assessed as cell viability after 72 hrs by MTT reduction assay; format: cell-based; conditions: NIH3T3, 72 h; outline: as §2
K562 = assay: Anticancer activity against human K562 cells assessed as cell viability after 72 hrs by MTT reduction assay; format: functional, cell-based; conditions: K562, 72 h; outline: as §2
MOLT-4 [3] = assay: Anticancer activity against human MOLT4 cells assessed as cell viability at 40 uM after 72 hrs by trypan blue exclusion assay; format: functional; conditions: MOLT-4, 72 h, read-out: Activity; outline: as §1
MOLT-4 [4] = assay: Anticancer activity against human MOLT4 cells assessed as cell viability at 75 uM after 72 hrs by trypan blue exclusion assay; format: functional; conditions: MOLT-4, 72 h, read-out: Activity; outline: as §1
MOLT-4 [5] = assay: Anticancer activity against human MOLT4 cells assessed as cell viability at 10 uM after 72 hrs by trypan blue exclusion assay; format: functional; conditions: MOLT-4, 72 h, read-out: Activity; outline: as §1
MOLT-4 [6] = assay: Anticancer activity against human MOLT4 cells assessed as cell viability at 100 uM after 72 hrs by trypan blue exclusion assay; format: functional; conditions: MOLT-4, 72 h, read-out: Activity; outline: as §1
MOLT-4 [7] = assay: Anticancer activity against human MOLT4 cells assessed as cell viability at 20 uM after 72 hrs by trypan blue exclusion assay; format: functional; conditions: MOLT-4, 72 h, read-out: Activity; outline: as §1
MOLT-4 [8] = assay: Anticancer activity against human MOLT4 cells assessed as cell viability at 65 uM after 72 hrs by trypan blue exclusion assay; format: functional; conditions: MOLT-4, 72 h, read-out: Activity; outline: as §1
MOLT-4 [9] = assay: Anticancer activity against human MOLT4 cells assessed as cell viability at 25 uM after 72 hrs by trypan blue exclusion assay; format: functional; conditions: MOLT-4, 72 h, read-out: Activity; outline: as §1

Row | IC50 (MCF7) [µM] | IC50 (MOLT-4 [2]) [µM] | IC50 (A549) [µM] | IC50 (K562) [µM] | SMILES | viability at 50 µM (MOLT-4 [1]) [%] | IC50 (NIH3T3) [µM] | viability at 40 µM (MOLT-4 [3]) [%] | viability at 75 µM (MOLT-4 [4]) [%] | viability at 10 µM (MOLT-4 [5]) [%] | viability at 100 µM (MOLT-4 [6]) [%] | viability at 20 µM (MOLT-4 [7]) [%] | viability at 65 µM (MOLT-4 [8]) [%] | viability at 25 µM (MOLT-4 [9]) [%]
1 | 68.7 | 52 | 73.1 | 55.3 | O=C1NC(=S)S/C1=C\C1=Cc2ccccc2OC1 | 49.3 | 72.4 | – | – | – | – | – | – | –
2 | > 100 | > 100 | > 100 | > 100 | O=C(O)CN1C(=O)/C(=C/C2=Cc3ccccc3OC2)SC1=S | – | – | – | – | – | – | – | – | –
3 | > 200 | > 200 | > 200 | > 200 | CCN1C(=O)S/C(=C\C2=Cc3ccccc3OC2)C1=O | – | – | – | – | – | – | – | – | –
4 | 57.9 | 54.7 | 79.5 | 49.8 | O=C1NC(=O)/C(=C/C2=Cc3cc(Br)ccc3OC2)S1 | 52.7 | 56.5 | – | – | – | – | – | – | –
5 | 40.4 | 38.2 | 51 | 33.7 | O=C1NC(=S)S/C1=C\C1=Cc2cc(Br)ccc2OC1 | – | 27.8 | 46.7 | – | – | – | – | – | –
6 | 51 | 77.5 | 19.3 | 79.3 | O=C1NC(=O)/C(=C/C2=Cc3cc(Br)ccc3OC2)N1 | – | 35.9 | – | 60.1 | – | – | – | – | –
7 | > 25 | > 25 | > 25 | > 25 | O=C(O)CN1C(=O)/C(=C/C2=Cc3cc(Br)ccc3OC2)SC1=S | – | – | – | – | – | – | – | – | –
8 | 89.1 | 13.2 | > 200 | 90.4 | CCN1C(=O)S/C(=C\C2=Cc3cccc(OC)c3OC2)C1=O | – | 75 | – | – | 53.2 | – | – | – | –
9 | > 200 | > 200 | > 200 | > 200 | COc1cccc2c1OCC(/C=C1\SC(=S)N(CC(=O)O)C1=O)=C2 | – | – | – | – | – | – | – | – | –
10 | 149 | 72 | 89.4 | 96.5 | CN1C(=N)NC(=O)/C1=C/C1=Cc2ccccc2OC1 | – | 106 | – | 49.5 | – | – | – | – | –
11 | > 100 | > 100 | > 100 | > 100 | CN1C(=O)S/C(=C\C2=Cc3ccccc3OC2)C1=O | – | – | – | – | – | – | – | – | –
12 | 99.4 | 101 | 192 | 98.9 | O=C1NC(=O)/C(=C/C2=Cc3ccccc3OC2)S1 | – | > 200 | – | – | – | 53.4 | – | – | –
13 | 8.1 | 21.3 | 29.7 | 55.7 | O=C1NC(=O)/C(=C/C2=Cc3ccccc3OC2)N1 | – | 180 | – | – | – | – | 53.3 | – | –
14 | 67.6 | 64.5 | 65.5 | 77 | CC1Oc2ccc(Br)cc2C=C1/C=C1\SC(=O)NC1=O (racemic) | – | 56.2 | – | – | – | – | – | 53.3 | –
15 | 19.9 | 20.5 | 47.5 | 31.6 | CC1Oc2ccc(Br)cc2C=C1/C=C1\SC(=S)NC1=O (racemic) | – | 28.7 | – | – | – | – | 53.1 | – | –
16 | 84.8 | 56.6 | 121 | 51.8 | CC1Oc2ccc(Br)cc2C=C1/C=C1/C(=O)NC(=N)N1C (racemic) | 54.3 | 87.7 | – | – | – | – | – | – | –
17 | 15.3 | 24.8 | 17.5 | 10.6 | CC1Oc2ccc(Br)cc2C=C1/C=C1\NC(=O)NC1=O (racemic) | – | 25.2 | – | – | – | – | – | – | 41.3
18 | > 50 | > 50 | > 50 | > 50 | CC1Oc2ccc(Br)cc2C=C1/C=C1\SC(=O)N(C)C1=O (racemic) | – | – | – | – | – | – | – | – | –
19 | > 100 | > 100 | > 100 | > 100 | CCN1C(=O)S/C(=C\C2=Cc3cc(Br)ccc3OC2C)C1=O (racemic) | – | – | – | – | – | – | – | – | –
20 | > 50 | > 50 | > 50 | > 50 | CC1Oc2ccc(Br)cc2C=C1/C=C1\SC(=S)N(CC(=O)O)C1=O (racemic) | – | – | – | – | – | – | – | – | –
